Key:
[1] = Thiol induced NO generation, through griess reaction expressed as % NO2- in presence of 5*10e-4 M L-cysteine
Procedure, shortened: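 Compound in DMSO diluted to 10^-4 M final in 1:1 v/v 50 mM phosphate buffer (pH 7.4)/MeOH containing 5 × 10^-4 M L-cysteine. Held 1 h at 37 °C, then treated with Griess reagent. Nitrite reported as % NO2- (mol/mol).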

[2] = molecular target: T1, Alpha-1A adrenergic receptor (Homo sapiens, UniProt P35348); test: Inhibition of [3H]prazosin binding to cloned human Alpha-1A adrenergic receptor in CHO cells (chinese hamster ovary cells); assay type: cell-based
T1 sequence (P35348 whole entry): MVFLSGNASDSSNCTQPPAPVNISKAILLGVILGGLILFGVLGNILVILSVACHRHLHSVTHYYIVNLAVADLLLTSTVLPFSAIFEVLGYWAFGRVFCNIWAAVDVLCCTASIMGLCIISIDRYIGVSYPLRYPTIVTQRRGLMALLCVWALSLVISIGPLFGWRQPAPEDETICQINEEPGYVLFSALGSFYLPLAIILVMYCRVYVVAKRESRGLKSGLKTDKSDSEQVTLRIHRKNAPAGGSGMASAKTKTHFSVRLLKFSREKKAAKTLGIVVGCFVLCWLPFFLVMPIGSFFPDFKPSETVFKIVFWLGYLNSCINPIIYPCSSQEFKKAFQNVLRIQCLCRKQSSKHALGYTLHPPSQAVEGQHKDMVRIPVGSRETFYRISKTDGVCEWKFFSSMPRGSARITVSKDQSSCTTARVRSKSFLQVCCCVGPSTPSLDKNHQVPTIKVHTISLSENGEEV
Procedure, shortened: (§1)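 Membranes from CHO cells expressing cloned human α1a, α1b or α1d subtypes, [3H]prazosin competition binding.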

[3] = molecular target: T2, 5-hydroxytryptamine receptor 1A (Homo sapiens, UniProt P08908); test: Inhibition of [3H]8-OH-DPAT binding to 5-hydroxytryptamine 1A receptor serotonergic receptor in human HeLa cells; assay type: cell-based
T2 sequence (P08908 whole entry): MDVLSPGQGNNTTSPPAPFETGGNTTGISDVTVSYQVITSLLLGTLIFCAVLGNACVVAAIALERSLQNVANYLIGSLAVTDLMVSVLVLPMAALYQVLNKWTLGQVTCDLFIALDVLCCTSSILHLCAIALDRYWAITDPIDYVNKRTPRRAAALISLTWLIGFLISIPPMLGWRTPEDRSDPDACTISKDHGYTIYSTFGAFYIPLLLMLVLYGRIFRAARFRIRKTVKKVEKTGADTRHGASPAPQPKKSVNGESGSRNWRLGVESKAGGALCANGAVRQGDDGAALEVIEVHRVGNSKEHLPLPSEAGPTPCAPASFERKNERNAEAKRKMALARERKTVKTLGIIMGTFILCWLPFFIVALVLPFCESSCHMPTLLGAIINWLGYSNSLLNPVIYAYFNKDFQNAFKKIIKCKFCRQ
Procedure, shortened: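 Membranes from HeLa cells expressing the cloned human 5-HT1A receptor, [3H]-8-OH-DPAT competition binding.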

[4] = molecular target: T3, Alpha-1D adrenergic receptor (Homo sapiens, UniProt P25100); test: Inhibition of [3H]-prazosin binding to cloned human Alpha-1D adrenergic receptor in CHO cells (chinese hamster ovary cells); assay type: cell-based; procedure, shortened: as §1
T3 sequence (P25100 whole entry): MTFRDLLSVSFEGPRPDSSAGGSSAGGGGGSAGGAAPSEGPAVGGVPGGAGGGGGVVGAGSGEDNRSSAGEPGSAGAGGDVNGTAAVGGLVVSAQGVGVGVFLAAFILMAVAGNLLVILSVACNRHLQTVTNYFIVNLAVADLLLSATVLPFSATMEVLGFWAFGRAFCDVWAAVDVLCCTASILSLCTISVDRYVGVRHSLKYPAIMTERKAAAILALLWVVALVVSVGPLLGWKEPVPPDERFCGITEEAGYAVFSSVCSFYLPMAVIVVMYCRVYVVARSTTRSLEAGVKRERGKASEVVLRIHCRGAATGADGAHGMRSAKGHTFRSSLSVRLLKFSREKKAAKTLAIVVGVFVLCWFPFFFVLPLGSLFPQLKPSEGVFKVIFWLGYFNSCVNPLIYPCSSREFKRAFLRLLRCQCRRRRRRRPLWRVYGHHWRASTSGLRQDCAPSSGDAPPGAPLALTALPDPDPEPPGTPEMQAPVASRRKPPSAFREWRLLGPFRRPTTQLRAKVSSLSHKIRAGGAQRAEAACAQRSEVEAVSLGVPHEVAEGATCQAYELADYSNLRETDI

[5] = molecular target: T4, Adrenergic receptor alpha-2 (Rattus norvegicus, UniProt P22086+P19328+P22909); test: Inhibition of [3H]- rauwolscine binding to alpha-2 adrenergic receptor in membrane of rat cerebral cortex; assay type: tissue-based
T4 sequence (P22086 whole entry): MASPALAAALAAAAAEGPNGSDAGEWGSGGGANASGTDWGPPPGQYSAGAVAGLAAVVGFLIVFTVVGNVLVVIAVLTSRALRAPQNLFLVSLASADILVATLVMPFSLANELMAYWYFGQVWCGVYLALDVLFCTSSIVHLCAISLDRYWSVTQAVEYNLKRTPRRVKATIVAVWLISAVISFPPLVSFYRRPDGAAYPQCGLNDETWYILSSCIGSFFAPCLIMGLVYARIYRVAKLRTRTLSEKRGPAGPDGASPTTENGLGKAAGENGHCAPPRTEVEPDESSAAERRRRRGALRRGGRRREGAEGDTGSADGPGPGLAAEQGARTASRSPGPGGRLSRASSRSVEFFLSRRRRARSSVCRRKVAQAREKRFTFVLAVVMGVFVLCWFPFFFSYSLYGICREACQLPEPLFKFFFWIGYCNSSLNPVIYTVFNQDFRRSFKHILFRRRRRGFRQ
T4 sequence (P19328 whole entry): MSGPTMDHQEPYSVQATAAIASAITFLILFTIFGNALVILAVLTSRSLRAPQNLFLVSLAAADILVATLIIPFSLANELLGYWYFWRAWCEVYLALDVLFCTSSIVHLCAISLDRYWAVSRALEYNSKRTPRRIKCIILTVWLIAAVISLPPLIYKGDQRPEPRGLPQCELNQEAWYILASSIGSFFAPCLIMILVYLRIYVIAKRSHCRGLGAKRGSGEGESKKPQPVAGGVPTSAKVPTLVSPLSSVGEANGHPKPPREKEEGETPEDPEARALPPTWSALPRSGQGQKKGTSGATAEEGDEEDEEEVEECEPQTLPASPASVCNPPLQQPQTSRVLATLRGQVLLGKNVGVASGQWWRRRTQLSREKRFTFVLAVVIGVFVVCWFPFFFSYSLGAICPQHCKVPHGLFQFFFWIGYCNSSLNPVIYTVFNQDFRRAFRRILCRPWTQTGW
T4 sequence (P22909 whole entry): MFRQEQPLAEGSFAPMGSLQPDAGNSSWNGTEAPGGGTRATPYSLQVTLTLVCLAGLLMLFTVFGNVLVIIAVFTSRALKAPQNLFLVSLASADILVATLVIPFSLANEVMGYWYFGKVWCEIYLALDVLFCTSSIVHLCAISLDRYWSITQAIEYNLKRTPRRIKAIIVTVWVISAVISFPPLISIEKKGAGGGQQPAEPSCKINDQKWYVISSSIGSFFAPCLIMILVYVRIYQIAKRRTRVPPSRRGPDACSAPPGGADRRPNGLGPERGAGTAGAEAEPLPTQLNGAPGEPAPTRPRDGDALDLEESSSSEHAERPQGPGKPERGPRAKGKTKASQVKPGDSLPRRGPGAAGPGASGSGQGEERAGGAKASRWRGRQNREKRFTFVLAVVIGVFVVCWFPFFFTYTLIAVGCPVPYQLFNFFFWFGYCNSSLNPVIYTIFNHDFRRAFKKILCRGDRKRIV
Procedure, shortened: (§2)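 Native α2 receptors in rat cerebral cortex membranes, competition binding with [3H]rauwolscine.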

[6] = molecular target: T5, Alpha-1B adrenergic receptor (Homo sapiens, UniProt P35368); test: Inhibition of [3H]-prazosin binding to cloned human Alpha-1B adrenergic receptor in CHO cells (chinese hamster ovary cells); assay type: cell-based; procedure, shortened: as §1
T5 sequence (P35368 whole entry): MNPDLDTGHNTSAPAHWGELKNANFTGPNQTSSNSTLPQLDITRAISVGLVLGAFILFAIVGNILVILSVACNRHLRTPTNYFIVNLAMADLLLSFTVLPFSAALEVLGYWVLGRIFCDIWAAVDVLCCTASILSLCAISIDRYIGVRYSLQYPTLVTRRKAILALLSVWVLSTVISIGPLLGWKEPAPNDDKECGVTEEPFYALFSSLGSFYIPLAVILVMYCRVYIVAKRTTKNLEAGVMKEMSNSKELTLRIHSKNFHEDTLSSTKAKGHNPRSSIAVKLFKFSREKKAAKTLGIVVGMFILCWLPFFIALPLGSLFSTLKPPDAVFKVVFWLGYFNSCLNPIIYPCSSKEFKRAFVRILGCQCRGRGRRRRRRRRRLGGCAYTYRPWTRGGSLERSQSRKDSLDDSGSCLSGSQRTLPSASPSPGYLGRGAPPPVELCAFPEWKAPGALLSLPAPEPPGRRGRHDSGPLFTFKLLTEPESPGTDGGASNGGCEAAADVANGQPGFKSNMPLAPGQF

[7] = molecular target: T6, Alpha-1A adrenergic receptor (Rattus norvegicus, UniProt P43140); test: Functional Alpha-1A adrenergic receptor antagonistic activity of noradrenaline induced contractions in prostatic portion of rat vas deferens; assay type: tissue-based; conditions: read-out: pA2 (converted)
T6 sequence (P43140 whole entry): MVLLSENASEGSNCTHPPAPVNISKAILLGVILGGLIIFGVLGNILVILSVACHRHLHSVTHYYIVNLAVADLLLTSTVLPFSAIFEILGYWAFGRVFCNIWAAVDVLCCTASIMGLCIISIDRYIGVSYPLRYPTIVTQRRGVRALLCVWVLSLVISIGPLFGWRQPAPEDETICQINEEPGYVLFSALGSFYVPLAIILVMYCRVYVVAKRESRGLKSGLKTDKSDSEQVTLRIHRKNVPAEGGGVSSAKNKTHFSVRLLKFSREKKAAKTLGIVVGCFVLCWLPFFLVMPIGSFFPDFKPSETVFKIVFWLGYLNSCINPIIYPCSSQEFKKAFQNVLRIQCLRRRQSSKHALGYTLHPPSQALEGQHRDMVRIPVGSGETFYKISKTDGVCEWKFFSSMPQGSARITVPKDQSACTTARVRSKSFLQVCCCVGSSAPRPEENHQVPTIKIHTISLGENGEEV
Procedure, shortened: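 Rat vas deferens, prostatic portion. Cumulative noradrenaline concentration-response curves were run with and without antagonist. pA2 came from 6-14 determinations. Where two antagonist concentrations were used and gave similar pA2, antagonism was taken as competitive; otherwise an apparent pA2 was taken at one concentration. Where NO relaxation appeared, 1 µM ODQ was added at least 10 min before the antagonist.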

[8] = molecular target: T5, Alpha-1B adrenergic receptor; test: Inhibition of [3H]prazosin binding to cloned human Alpha-1B adrenergic receptor in CHO cells (chinese hamster ovary cells); assay type: cell-based; procedure, shortened: as §1
[9] = molecular target: T4, Adrenergic receptor alpha-2; test: Inhibition of [3H]- rauwolscine binding to alpha-2 adrenergic receptor in rat cerebral cortex; assay type: tissue-based; procedure, shortened: as §2

Row | NO2- (mol/mol) [1] [%] | Ki [2] [nM] | Ki [3] [nM] | Ki [4] [nM] | Ki [5] [nM] | Ki [6] [nM] | Kb [7] [nM] | Ki [8] [nM] | Ki [9] [nM] | SMILES
1 | 32.3 | 0.73 | 2.2 | 3.9 | 81.1 | 6.5 | 34.7 |  |  | Cc1c(-c2ccccc2)oc2c(C(=O)NCCCN3CCN(c4ccccc4OCc4no[n+]([O-])c4C#N)CC3)cccc2c1=O
2 | < 1 | 0.094 | 7.2 | 3.5 | 81.8 | 1.2 | 2.29 |  |  | Cc1c(-c2ccccc2)oc2c(C(=O)NCCCN3CCN(c4ccccc4OCCCO[N+](=O)[O-])CC3)cccc2c1=O
3 | 5.28 | 1.8 | 1.2 | 20.4 | 359 | 15.9 | 10.7 |  |  | Cc1c(-c2ccccc2)oc2c(C(=O)NCCCN3CCN(c4ccccc4OCc4no[n+]([O-])c4C(N)=O)CC3)cccc2c1=O
4 | 1.11 | 0.16 | 1.6 | 4.2 | 53.5 |  | 6.17 | 4.7 |  | Cc1c(-c2ccccc2)oc2c(C(=O)NCCCN3CCN(c4ccccc4OCc4no[n+]([O-])c4C)CC3)cccc2c1=O
5 |  |  |  |  |  |  | 3.8 |  | 33.3 | COc1ccccc1N1CCN(CCCNC(=O)c2cccc3c(=O)c(C)c(-c4ccccc4)oc23)CC1 [UPIDOSIN]
